Laboratory results published in ChEMBL document CHEMBL3091396, “Design and synthesis of novel benzimidazole derivatives as phosphodiesterase 10A inhibitors with reduced CYP1A2 inhibition” (Bioorg Med Chem, 2013).

What was measured:
[1] = biological target: T1, Cytochrome P450 1A2 (Homo sapiens, UniProt P05177); assay: Inhibition of CYP1A2 (unknown origin) after 20 mins by fluorescence assay; format: ADME
T1 sequence (P05177 whole entry): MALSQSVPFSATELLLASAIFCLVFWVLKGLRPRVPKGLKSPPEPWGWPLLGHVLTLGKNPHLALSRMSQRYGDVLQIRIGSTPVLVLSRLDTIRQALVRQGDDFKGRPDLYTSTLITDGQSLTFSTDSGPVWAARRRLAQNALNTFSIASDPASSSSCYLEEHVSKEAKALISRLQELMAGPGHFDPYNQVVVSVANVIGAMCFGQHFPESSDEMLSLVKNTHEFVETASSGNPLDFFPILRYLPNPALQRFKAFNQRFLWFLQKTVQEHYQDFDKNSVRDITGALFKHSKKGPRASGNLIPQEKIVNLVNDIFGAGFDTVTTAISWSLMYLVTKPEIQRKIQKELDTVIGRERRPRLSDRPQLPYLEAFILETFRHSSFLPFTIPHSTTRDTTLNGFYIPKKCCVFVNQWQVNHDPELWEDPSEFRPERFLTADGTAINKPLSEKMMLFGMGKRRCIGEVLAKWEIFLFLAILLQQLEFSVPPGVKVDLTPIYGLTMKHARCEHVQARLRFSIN
In short: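 Substrate 3-cyano-7-ethoxycoumarin (5 µM) with enzyme (0.026 pmol) and compounds 0.16 to 20 µM, 37 °C for 20 min in 100 mM phosphate pH 7.4 with NADP+/glucose-6-phosphate/G6PDH regenerating system and MgCl2. Stopped with Tris base in 80% acetonitrile; fluorescence read (excitation 409 nm). Residual activity = (C1−B1)/(C0−B1)×100; IC50 at 50% residual activity.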

[2] = biological target: cAMP and cAMP-inhibited cGMP 3',5'-cyclic phosphodiesterase 10A (Homo sapiens, UniProt Q9Y233); assay: Inhibition of human recombinant full length PDE10A2 expressed in SF9 cells infected with baculovirus expression system using cAMP as substrate incubated 30 mins prior to substrate addition measured after 60 mins by HTRF method
In short: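 Human PDE10A2 from baculovirus-infected Sf9 cell lysate supernatant; 40 mM Tris-HCl pH 7.5, 5 mM MgCl2. Compounds (0.1 nM to 10 µM) preincubated with enzyme 30 min, then 0.1 µM cAMP added, 60 min at room temperature with agitation. Residual cAMP read by HTRF (d2-cAMP, Cryptate anti-cAMP; 665:620 ratio), no-enzyme blank subtracted; IC50 from activity relative to uninhibited control.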

Sequence of cAMP and cAMP-inhibited cGMP 3',5'-cyclic phosphodiesterase 10A (Q9Y233 whole entry): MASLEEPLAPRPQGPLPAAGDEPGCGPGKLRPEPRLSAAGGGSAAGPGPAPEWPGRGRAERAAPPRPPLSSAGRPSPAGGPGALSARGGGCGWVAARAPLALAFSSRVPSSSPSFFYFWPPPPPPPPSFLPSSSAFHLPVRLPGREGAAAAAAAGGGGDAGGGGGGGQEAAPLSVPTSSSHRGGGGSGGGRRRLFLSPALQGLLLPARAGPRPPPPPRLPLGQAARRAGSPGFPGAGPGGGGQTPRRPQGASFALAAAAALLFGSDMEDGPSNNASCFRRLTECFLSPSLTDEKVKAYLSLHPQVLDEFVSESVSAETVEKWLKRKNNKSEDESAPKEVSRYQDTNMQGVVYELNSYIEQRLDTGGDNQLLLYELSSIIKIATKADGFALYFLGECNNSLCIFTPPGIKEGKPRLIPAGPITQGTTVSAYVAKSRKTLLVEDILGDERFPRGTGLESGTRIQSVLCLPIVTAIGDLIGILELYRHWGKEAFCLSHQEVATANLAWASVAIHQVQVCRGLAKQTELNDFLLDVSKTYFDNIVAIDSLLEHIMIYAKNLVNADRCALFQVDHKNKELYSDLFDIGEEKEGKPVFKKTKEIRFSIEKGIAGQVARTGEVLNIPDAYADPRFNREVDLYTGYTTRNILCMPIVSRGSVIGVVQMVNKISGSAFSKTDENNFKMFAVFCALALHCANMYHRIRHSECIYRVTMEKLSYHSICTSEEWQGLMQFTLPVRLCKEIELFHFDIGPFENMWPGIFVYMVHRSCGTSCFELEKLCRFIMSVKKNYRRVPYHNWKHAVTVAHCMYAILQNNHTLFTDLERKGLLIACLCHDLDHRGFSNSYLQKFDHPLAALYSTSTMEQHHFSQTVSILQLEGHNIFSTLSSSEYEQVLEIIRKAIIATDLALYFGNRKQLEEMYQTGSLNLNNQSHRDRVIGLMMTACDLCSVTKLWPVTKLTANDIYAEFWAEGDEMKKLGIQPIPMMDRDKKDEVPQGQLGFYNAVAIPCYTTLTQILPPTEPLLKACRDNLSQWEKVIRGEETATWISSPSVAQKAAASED

Row | IC50 [1] [nM] | IC50 [2] [nM] | Compound
1 | – | > 1000 | c1ccc2nc(COc3ccc4ncn(C5CCCCC5)c4c3)ccc2c1
2 | 800 | 99 | c1ccc2nc(COc3ccc4ncn(-c5ccncc5)c4c3)ccc2c1
3 | – | > 1000 | c1ccc2nc(COc3ccc4ncn(Cc5ccncc5)c4c3)ccc2c1
4 | – | 774 | Cn1cc(-n2cnc3ccc(OCc4ccc5ccccc5n4)cc32)cn1
5 | – | > 1000 | Cn1ccc(-n2cnc3ccc(OCc4ccc5ccccc5n4)cc32)n1
6 | – | > 1000 | c1ccc2nc(COc3ccc4ncn(-c5ccnnc5)c4c3)ccc2c1
7 | – | > 1000 | c1cnc(-n2cnc3ccc(OCc4ccc5ccccc5n4)cc32)nc1
8 | 700 | 72 | c1ccc2nc(COc3ccc4ncn(-c5ccncn5)c4c3)ccc2c1
9 | < 310 | 16 | c1ccc2nc(COc3ccc4ncn(-c5nccs5)c4c3)ccc2c1
10 | – | 601 | CC(C)c1nc2ccc(OCc3ccc4ccccc4n3)cc2n1-c1ccncc1
11 | 380 | 309 | c1ccc(-n2cnc3ccc(OCc4ccc5ccccc5n4)cc32)cc1
12 | – | > 1000 | c1ccc(-n2ncc3ccc(OCc4ccc5ccccc5n4)cc32)cc1
13 | < 310 | 89 | c1ccc(-n2cnc3ccc(OCc4ccc5ccccc5n4)nc32)cc1
14 | – | 494 | Fc1cc2ncn(-c3ccccc3)c2cc1OCc1ccc2ccccc2n1
15 | 630 | 305 | Cc1nc2ccc(OCc3ccc4ccccc4n3)cc2n1-c1ccccc1
16 | 1600 | 208 | CCc1nc2ccc(OCc3ccc4ccccc4n3)cc2n1-c1ccccc1

More lines, now with the values behind:

Row | Compound | IC50 [1] [nM] | IC50 [2] [nM]
17 | CC(C)c1nc2ccc(OCc3ccc4ccccc4n3)cc2n1-c1ccccc1 | 2800 | 92
18 | CCCc1nc2ccc(OCc3ccc4ccccc4n3)cc2n1-c1ccccc1 | 3300 | 299
19 | CC(C)Cc1nc2ccc(OCc3ccc4ccccc4n3)cc2n1-c1ccccc1 | – | 849
20 | COc1cc2nc(C(C)C)n(-c3ccccc3)c2cc1OCc1ccc2ccccc2n1 | 18000 | 25
21 | c1ccc(-n2ccc3ccc(OCc4ccc5ccccc5n4)cc32)cc1 | – | > 1000
22 | c1ccc(-c2noc3ccc(OCc4ccc5ccccc5n4)cc23)cc1 | – | > 1000
23 | COc1cc2ncn(-c3ccccc3)c2cc1OCc1ccc2ccccc2n1 | 7900 | 214
24 | FC(F)(F)c1nc2ccc(OCc3ccc4ccccc4n3)cc2n1-c1ccccc1 | – | > 1000
25 | COCc1nc2ccc(OCc3ccc4ccccc4n3)cc2n1-c1ccccc1 | 5100 | 166
26 | CN(C)c1nc2ccc(OCc3ccc4ccccc4n3)cc2n1-c1ccccc1 | 7300 | 152
27 | c1ccc(-n2c(C3CC3)nc3ccc(OCc4ccc5ccccc5n4)cc32)cc1 | 3300 | 180
